Data published in ChEMBL document CHEMBL3763042, “Synthesis, biological evaluation and molecular modeling of a novel series of 7-azaindole based tri-heterocyclic compounds as potent CDK2/Cyclin E inhibitors” (Eur J Med Chem, 2016).

Tests used:
CDK7/Cyclin H/MNAT1 = CDK7/Cyclin H/MNAT1 (Homo sapiens, UniProt P50613); experiment: Inhibition of CDK7/Cyclin H/MAT1 (unknown origin) using (YSPTSPS)2KK peptide as substrate in presence of [gamma-33P]ATP; format: protein-complex assay
[1] = biological target: Cyclin-dependent kinase 1/cyclin B1 (Homo sapiens, UniProt P06493); experiment: Inhibition of CDK1/Cyclin B (unknown origin) expressed in baculoviral infected insect Sf9 cells using histone H1 as substrate in presence of [gamma-33P]ATP; format: cell-based
Chain of Cyclin-dependent kinase 1/cyclin B1 (P06493 whole entry): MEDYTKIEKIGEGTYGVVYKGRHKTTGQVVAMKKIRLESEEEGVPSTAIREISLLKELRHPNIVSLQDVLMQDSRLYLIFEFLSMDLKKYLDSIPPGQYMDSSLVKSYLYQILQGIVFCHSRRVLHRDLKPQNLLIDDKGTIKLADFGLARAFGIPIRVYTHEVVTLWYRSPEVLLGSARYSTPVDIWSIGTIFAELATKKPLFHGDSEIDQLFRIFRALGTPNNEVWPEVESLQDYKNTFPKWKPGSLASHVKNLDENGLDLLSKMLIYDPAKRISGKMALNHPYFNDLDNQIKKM
Chain of Cyclin-dependent kinase 1/cyclin B1 (P14635 whole entry, further chain): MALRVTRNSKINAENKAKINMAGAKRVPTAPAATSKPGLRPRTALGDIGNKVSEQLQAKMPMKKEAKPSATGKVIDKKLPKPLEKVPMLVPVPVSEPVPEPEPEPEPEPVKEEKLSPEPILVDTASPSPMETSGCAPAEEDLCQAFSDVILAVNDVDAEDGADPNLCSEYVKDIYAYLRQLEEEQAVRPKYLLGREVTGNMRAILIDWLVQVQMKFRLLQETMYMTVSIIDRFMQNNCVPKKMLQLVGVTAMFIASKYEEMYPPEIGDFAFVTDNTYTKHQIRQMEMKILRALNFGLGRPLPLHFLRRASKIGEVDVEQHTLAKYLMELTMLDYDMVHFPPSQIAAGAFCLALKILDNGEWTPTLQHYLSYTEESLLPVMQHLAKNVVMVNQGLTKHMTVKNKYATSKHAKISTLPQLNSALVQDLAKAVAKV

[2] = biological target: Cyclin-dependent kinase 5/CDK5 activator 1 (Homo sapiens, UniProt Q00535); experiment: Inhibition of CDK5/p35NCK (unknown origin) using histone H1 as substrate in presence of [gamma-33P]ATP; format: protein-complex assay
Chain of Cyclin-dependent kinase 5/CDK5 activator 1 (Q00535 whole entry): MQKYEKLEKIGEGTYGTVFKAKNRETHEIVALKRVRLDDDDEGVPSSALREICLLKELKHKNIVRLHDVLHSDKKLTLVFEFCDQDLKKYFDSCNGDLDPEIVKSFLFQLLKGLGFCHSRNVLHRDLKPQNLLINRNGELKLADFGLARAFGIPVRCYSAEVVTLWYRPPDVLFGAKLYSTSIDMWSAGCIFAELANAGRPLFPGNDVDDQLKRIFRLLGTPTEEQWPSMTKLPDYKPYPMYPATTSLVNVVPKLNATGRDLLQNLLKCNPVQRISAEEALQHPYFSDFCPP
Chain of Cyclin-dependent kinase 5/CDK5 activator 1 (Q15078 whole entry, further chain): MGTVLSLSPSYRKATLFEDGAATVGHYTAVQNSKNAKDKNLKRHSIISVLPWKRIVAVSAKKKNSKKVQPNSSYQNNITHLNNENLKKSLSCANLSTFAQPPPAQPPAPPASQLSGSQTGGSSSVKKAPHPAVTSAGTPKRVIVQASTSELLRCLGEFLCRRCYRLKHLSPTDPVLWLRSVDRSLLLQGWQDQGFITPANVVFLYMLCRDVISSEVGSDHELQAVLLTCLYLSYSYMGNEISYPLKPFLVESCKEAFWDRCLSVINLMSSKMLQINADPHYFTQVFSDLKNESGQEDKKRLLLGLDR

[3] = biological target: Cyclin-dependent kinase 4/cyclin D1 (Homo sapiens, UniProt P11802); experiment: Inhibition of CDK4/Cyclin D1 (unknown origin) using RPPTLSPIPHIPR peptide as substrate in presence of [gamma-33P]ATP; format: protein-complex assay
Chain of Cyclin-dependent kinase 4/cyclin D1 (P11802 whole entry): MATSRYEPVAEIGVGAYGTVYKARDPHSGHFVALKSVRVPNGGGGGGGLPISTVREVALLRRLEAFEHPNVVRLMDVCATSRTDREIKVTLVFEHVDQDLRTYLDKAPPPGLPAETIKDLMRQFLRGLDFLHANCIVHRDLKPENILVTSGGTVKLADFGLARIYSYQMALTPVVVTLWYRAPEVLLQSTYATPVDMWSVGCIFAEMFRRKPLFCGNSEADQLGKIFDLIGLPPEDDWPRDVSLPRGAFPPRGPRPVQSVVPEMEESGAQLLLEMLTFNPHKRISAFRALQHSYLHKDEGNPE
Chain of Cyclin-dependent kinase 4/cyclin D1 (P24385 whole entry, further chain): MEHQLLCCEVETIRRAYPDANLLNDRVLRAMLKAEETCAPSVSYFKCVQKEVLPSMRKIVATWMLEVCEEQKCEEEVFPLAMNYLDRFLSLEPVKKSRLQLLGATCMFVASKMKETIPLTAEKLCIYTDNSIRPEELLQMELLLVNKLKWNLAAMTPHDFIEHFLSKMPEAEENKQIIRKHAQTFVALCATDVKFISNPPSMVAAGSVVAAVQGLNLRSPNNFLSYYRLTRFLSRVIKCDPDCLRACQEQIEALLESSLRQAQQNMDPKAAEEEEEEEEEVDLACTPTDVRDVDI

K562 [4] = experiment: Cytotoxicity against human K562 cells assessed as cell viability at 50 uM after 72 hrs by fluorescence microplate reader method; format: functional; conditions: K562, 72 h, read-out: Activity
MCF7 [5] = experiment: Cytotoxicity against human MCF7 cells assessed as cell viability at 50 uM after 72 hrs by fluorescence microplate reader method; format: functional; conditions: MCF7, 72 h, read-out: Activity
[6] = biological target: T1, Cyclin-dependent kinase 2/cyclin E1 (Homo sapiens, UniProt P24941); experiment: Inhibition of CDK2/Cyclin E (unknown origin) expressed in baculoviral infected insect Sf9 cells using histone H1 as substrate in presence of [gamma-33P]ATP
[7] = Cytotoxicity against human G361 cells assessed as cell viability after 72 hrs by fluorescence microplate reader method; format: functional, cell-based; conditions: G-361, 72 h
How it was run: (§1)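 Cells were exposed to three-fold compound dilutions in triplicate for 72 h. Viability was read after adding Calcein AM, as live-cell fluorescence at 485/538 nm (excitation/emission).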

G-361 = experiment: Induction of apoptosis in human G361 cells assessed as activation of caspases-3/7 at 50 uM using Ac-DEVD-AMC as substrate after 6 hrs by fluorescence microplate reader method relative to control; format: functional
How it was run: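 G361 cells were seeded at 20,000 cells/well overnight, then treated with compound for 24 h. A 3x caspase-3/7 buffer (HEPES pH 7.4, NaCl, KCl, MgCl2, EGTA, Nonidet P40, CHAPS, sucrose, DTT, PMSF) containing Ac-DEVD-AMC substrate was added, and plates were incubated at 37 °C. Fluorescence at 346/442 nm was read after 6 h and expressed relative to untreated control.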

K562 [8] = experiment: Cytotoxicity against human K562 cells assessed as cell viability after 72 hrs by fluorescence microplate reader method; format: functional, cell-based; conditions: K562, 72 h; how it was run: as §1
MCF7 [9] = experiment: Cytotoxicity against human MCF7 cells assessed as cell viability after 72 hrs by fluorescence microplate reader method; format: functional, cell-based; conditions: MCF7, 72 h; how it was run: as §1
[10] = Cytotoxicity against human G361 cells assessed as cell viability at 50 uM after 72 hrs by fluorescence microplate reader method; format: functional; conditions: G-361, 72 h, read-out: Activity
[11] = biological target: T1, Cyclin-dependent kinase 2/cyclin E1; experiment: Inhibition of CDK2/Cyclin E (unknown origin); format: protein-complex assay

Chain of CDK7/Cyclin H/MNAT1 (P51946 whole entry): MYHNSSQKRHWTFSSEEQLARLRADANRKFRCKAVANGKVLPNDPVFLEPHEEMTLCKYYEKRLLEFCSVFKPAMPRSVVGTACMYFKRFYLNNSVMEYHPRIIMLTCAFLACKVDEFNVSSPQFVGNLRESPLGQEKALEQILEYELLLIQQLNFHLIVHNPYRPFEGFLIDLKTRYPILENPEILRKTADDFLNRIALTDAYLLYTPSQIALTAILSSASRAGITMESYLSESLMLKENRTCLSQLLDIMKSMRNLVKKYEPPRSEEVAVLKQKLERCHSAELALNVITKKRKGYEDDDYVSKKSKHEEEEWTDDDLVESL
Chain of CDK7/Cyclin H/MNAT1 (P50613 whole entry): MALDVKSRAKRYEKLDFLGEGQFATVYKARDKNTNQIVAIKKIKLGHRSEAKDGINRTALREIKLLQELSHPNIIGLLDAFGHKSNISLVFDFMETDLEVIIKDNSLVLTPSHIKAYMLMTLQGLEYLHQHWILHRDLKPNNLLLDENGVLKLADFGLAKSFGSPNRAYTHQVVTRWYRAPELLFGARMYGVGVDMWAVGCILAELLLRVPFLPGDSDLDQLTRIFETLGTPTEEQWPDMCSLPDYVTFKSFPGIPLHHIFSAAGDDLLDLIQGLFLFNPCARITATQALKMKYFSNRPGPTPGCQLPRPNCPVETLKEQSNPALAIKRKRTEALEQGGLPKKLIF
Chain of CDK7/Cyclin H/MNAT1 (P51948 whole entry, further chain): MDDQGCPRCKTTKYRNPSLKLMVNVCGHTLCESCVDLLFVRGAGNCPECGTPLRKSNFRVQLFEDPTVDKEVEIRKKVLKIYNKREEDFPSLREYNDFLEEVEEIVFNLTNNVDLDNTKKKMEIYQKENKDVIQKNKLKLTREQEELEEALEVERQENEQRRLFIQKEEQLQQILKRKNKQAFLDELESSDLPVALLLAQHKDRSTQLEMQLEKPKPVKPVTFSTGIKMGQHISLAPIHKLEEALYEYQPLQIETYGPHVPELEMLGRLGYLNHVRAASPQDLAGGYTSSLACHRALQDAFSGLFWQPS

| Structure (SMILES) | IC50 (CDK7/Cyclin H/MNAT1) | IC50 [1] | IC50 [2] | IC50 [3] | viability at 50 µM (K562 [4]) | viability at 50 µM (MCF7 [5]) | IC50 ([6]; read-out: IC50) | IC50 ([6]; read-out: pIC50 (converted)) | IC50 [7] | fold change (FC) (G-361) | IC50 (K562 [8]) | IC50 (MCF7 [9]) | viability at 50 µM [10] | IC50 [11] |
| --- | --- | --- | --- | --- | --- | --- | --- | --- | --- | --- | --- | --- | --- | --- |
| COc1ccccc1-c1cc(Nc2cccc(CS(N)(=O)=O)c2)ncn1 | > 20 µM | 3.95 µM | 4.96 µM | 3.16 µM |  |  |  |  |  |  |  |  |  |  |
| c1cnc2[nH]c(Cn3cc(-c4c[nH]c5ncccc45)nn3)cc2c1 |  |  |  |  | 81.9% | 84.5% | 18.4 µM | 20 µM | > 50 µM | 2.1 | > 50 µM | 47.4 µM | 88.6% |  |
| Nc1ccc(CC(=O)Nc2cccc3c2C(=O)c2c-3n[nH]c2-c2ccc(O)cc2)cc1 |  |  |  |  |  |  |  |  |  |  |  |  |  | 38 nM |
| O=C(CCn1nncc1-c1c[nH]c2ncccc12)c1c[nH]c2ncccc12 |  |  |  |  | 73.8% | 77.5% | 13.4 µM | 12.6 µM | > 50 µM | 3.3 | > 25 µM | > 25 µM | 78.7% |  |
| Cc1nc(C)c(-c2ccnc(Nc3ccc(N4CCN(C)CC4)cc3)n2)s1 |  |  |  |  |  |  |  |  |  |  |  |  |  | 1020 nM |
| O=C(NNC(=O)c1ccccc1O)Nc1cccc2c1C(=O)c1c-2n[nH]c1-c1ccc(O)cc1 |  |  |  |  |  |  |  |  |  |  |  |  |  | 8.91 nM |
| c1cnc2[nH]c(Cn3cc(-c4cc5cccnc5[nH]4)nn3)cc2c1 |  |  |  |  | 97.6% | 74.8% | 1.9 µM | 2 µM | > 50 µM | 1.9 | > 25 µM | > 25 µM | 90.6% |  |
| Cn1ccc2ccc3c4[nH]c5cccc(Br)c5c4c4c(c3c21)C(=O)NC4=O |  |  |  |  |  |  |  |  |  |  |  |  |  | 2880 nM |
| O=C(Cn1cc(-c2ccccc2)nn1)c1c[nH]c2ncccc12 |  |  |  |  | 95.9% | 82.8% | > 50 µM | 100 µM | > 50 µM | 1.5 | > 25 µM | > 25 µM | 86.8% |  |
| c1cnc2[nH]cc(CCCn3nncc3-c3c[nH]c4ncccc34)c2c1 |  |  |  |  | 63.4% | 59.9% | 2.7 µM | 2.51 µM | 33.4 µM | 4.2 | > 25 µM | > 25 µM | 26.5% |  |
| O=S(=O)(c1ccccc1)n1cc(Cn2cc(-c3c[nH]c4ncccc34)nn2)c2cccnc21 |  |  |  |  | 73.3% | 78.7% | 25.8 µM | 25.1 µM | > 50 µM | 7.5 | > 25 µM | > 25 µM | 86.1% |  |
| Cc1ccc(NC(=O)c2ccc(CN3CCN(C)CC3)cc2)cc1Nc1nccc(-c2cccnc2)n1 [IMATINIB] |  |  |  |  |  |  |  |  |  |  | 0.73 µM | > 10 µM |  |  |
| NC(=O)C(=O)NNC(=O)Nc1cccc2c1C(=O)c1c-2n[nH]c1-c1ccc(O)cc1 |  |  |  |  |  |  |  |  |  |  |  |  |  | 19.1 nM |
| O=C(Cn1cc(-c2cc3cccnc3[nH]2)nn1)c1c[nH]c2ncccc12 |  |  |  |  | 91.4% | 84.9% | 9.2 µM | 10 µM | > 50 µM | 1.7 | > 25 µM | > 25 µM | 82% |  |
| O=S(=O)(c1ccccc1)n1c(-c2cn(CCCc3c[nH]c4ncccc34)nn2)cc2cccnc21 |  |  |  |  | 89.2% | 84.1% | 18 µM | 20 µM | > 50 µM | 1.8 | > 25 µM | > 25 µM | 86.8% |  |
| O=C(CCn1nncc1-c1cc2cccnc2[nH]1)c1c[nH]c2ncccc12 |  |  |  |  |  |  | 36.1 µM | 31.6 µM | > 50 µM |  | > 25 µM | > 25 µM | 62.7% |  |
| O=C(Cn1nncc1-c1c[nH]c2ncccc12)c1c[nH]c2ncccc12 |  |  |  |  | 76.6% | 75.2% | 1.1 µM | 1 µM | > 50 µM | 2.9 | > 25 µM | > 25 µM | 63% |  |

| Structure (SMILES) | IC50 (CDK7/Cyclin H/MNAT1) | IC50 [1] | IC50 [2] | IC50 [3] | viability at 50 µM (K562 [4]) | viability at 50 µM (MCF7 [5]) | IC50 ([6]; read-out: IC50) | IC50 ([6]; read-out: pIC50 (converted)) | IC50 [7] | fold change (FC) (G-361) | IC50 (K562 [8]) | IC50 (MCF7 [9]) | viability at 50 µM [10] | IC50 [11] |
| --- | --- | --- | --- | --- | --- | --- | --- | --- | --- | --- | --- | --- | --- | --- |
| CC[C@H](CO)Nc1nc(NCc2ccccc2)c2ncn(C(C)C)c2n1 [SELICICLIB] |  |  |  |  |  |  |  |  | 20.8 µM |  | 30.9 µM | 27.2 µM |  |  |
| Cc1nc2ccccn2c1-c1ccnc(NC(=O)Nc2ccccc2)n1 |  |  |  |  |  |  |  |  |  |  |  |  |  | 10000 nM |
| c1ccc(-c2cn(CCc3c[nH]c4ncccc34)nn2)cc1 |  |  |  |  | 65.7% | 65.6% | > 50 µM | 100 µM | 33.6 µM | 3.1 | > 50 µM | > 50 µM | 43.3% |  |
| c1cnc2[nH]cc(CCn3cc(-c4c[nH]c5ncccc45)nn3)c2c1 |  |  |  |  | 58.6% | 71.4% | 7.2 µM | 7.94 µM | 44.2 µM | 1.2 | 39.5 µM | 87.1 µM | 53% |  |
| c1cnc2[nH]c(-c3cn(CCc4c[nH]c5ncccc45)nn3)cc2c1 |  |  |  |  | 67.2% | 63.2% | 30 µM | 31.6 µM | > 50 µM | 4.5 | > 50 µM | 58.5 µM | 59.1% |  |
| O=C(Cn1cc(-c2c[nH]c3ncccc23)nn1)c1c[nH]c2ncccc12 |  |  |  |  | 88% | 83.5% | 29.3 µM | 31.6 µM | > 50 µM | 2.2 | > 25 µM | > 25 µM | 84.1% |  |
| O=S(=O)(c1ccccc1)n1c(-c2cn(CCc3c[nH]c4ncccc34)nn2)cc2cccnc21 |  |  |  |  | 82.7% | 76.2% | > 25 µM | 25.1 µM | > 50 µM | 2.1 | > 25 µM | > 25 µM | 71.1% |  |
| O=S(=O)(c1ccccc1)n1cc(Cn2cc(-c3cc4cccnc4[nH]3)nn2)c2cccnc21 |  |  |  |  | 90.2% | 72.6% | > 25 µM | 25.1 µM | > 50 µM | 1.6 | > 25 µM | > 25 µM | 76.4% |  |
| c1cnc2[nH]cc(CCn3nncc3-c3c[nH]c4ncccc34)c2c1 |  |  |  |  | 59.2% | 58% | 9.1 µM | 10 µM | > 50 µM | 1.9 | > 25 µM | > 25 µM | 65.7% |  |
| CC(C)[C@H](CO)Nc1nc(NCc2ccc(Cl)cc2)c2ncn(C(C)C)c2n1 |  |  |  |  |  |  |  |  |  |  |  |  |  | 34.7 nM |
| O=C(CCn1cc(-c2cc3cccnc3[nH]2)nn1)c1c[nH]c2ncccc12 |  |  |  |  | 75.8% | 41.2% | 3.6 µM | 3.98 µM | > 50 µM | 1.2 | > 25 µM | > 25 µM | 62.4% |  |
| c1cnc2[nH]cc(CCCn3cc(-c4c[nH]c5ncccc45)nn3)c2c1 |  |  |  |  | 72.1% | 52% | 6.1 µM | 6.31 µM | 36.9 µM | 3.9 | 66.6 µM | 60.7 µM | 70% |  |
| O=C(CCn1cc(-c2c[nH]c3ncccc23)nn1)c1c[nH]c2ncccc12 |  |  |  |  | 65% | 63.5% | 17.8 µM | 20 µM | > 50 µM | 4.5 | 44.3 µM | 64.7 µM | 61.3% |  |
| c1cnc2[nH]c(-c3cnnn3CCc3c[nH]c4ncccc34)cc2c1 |  |  |  |  | 70% | 74.4% | 27.6 µM | 25.1 µM | > 50 µM | 2 | > 25 µM | > 25 µM | 69.5% |  |
| c1cnc2[nH]c(-c3cn(CCCc4c[nH]c5ncccc45)nn3)cc2c1 |  |  |  |  | 91.5% | 80.5% | 8.7 µM | 7.94 µM | > 50 µM | 1.9 | > 25 µM | > 25 µM | 81.8% |  |
| O=C(Cn1nncc1-c1cc2cccnc2[nH]1)c1c[nH]c2ncccc12 |  |  |  |  | 91.1% | 98% | 3 µM | 3.16 µM | > 50 µM | 2.2 | > 25 µM | > 25 µM | 96.3% |  |
